The subject of experiment [1] is Vero. In words: Antiviral activity against herpes simplex virus type 1 Patton(BWr) plaque forming unit grown on Human foreskin fibroblast cells upon incubation for 1 hour at 37 degrees C with compound dissolved in DMSO. The experiment is classed as functional, cell-based. Conditions: Chlorocebus sabaeus. A digest of the protocol: (§1)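 Plaque reduction: about 50 PFU added per well of a 24-well dish of the appropriate cells, 1 h at 37 °C, then the inoculum was replaced by drug-containing DMEM with 10% FBS and 0.8% carboxymethyl cellulose. DMSO stocks were 200-fold. Plates were held at 37 °C until plaques formed. Plaques were counted microscopically or after crystal violet stain. Percent inhibition was taken against the uninhibited control, with IC50 by linear regression.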

For a further experiment, the system named is HFF. Briefly: Antiviral activity against human cytomegalovirus Ad169 (WT) plaque forming unit grown on Human foreskin fibroblast cells upon incubation for 1 hour at 37 degrees C with compound dissolved in DMSO. The experiment is classed as functional, cell-based, Human betaherpesvirus 5. A digest of the protocol: as §1
Experiment [2] concerns Vero. In words: Antiviral activity against herpes simplex virus type 1 KOS (AraAr13) plaque forming unit grown on Human foreskin fibroblast cells upon incubation for 1 hour at 37 degrees C with compound dissolved in DMSO. The experiment is classed as functional, cell-based. The note with it: Chlorocebus sabaeus. In outline:
as §1

Experiment [3] has as its system Vero. Briefly: Antiviral activity against herpes simplex virus type 1 KOS (WT) plaque forming unit grown on African green monkey kidney Vero cells upon incubation for 1 hour at 37 degrees C with compound dissolved in DMSO. The note with it: Chlorocebus sabaeus.
In experiment [4] the test system is Vero. In words: Antiviral activity against herpes simplex virus type 2 (V826A) plaque forming unit grown on Human foreskin fibroblast cells upon incubation for 1 hour at 37 degrees C with compound dissolved in DMSO. The format is functional, cell-based. The note with it: Chlorocebus sabaeus. A digest of the protocol:
as §1

The subject of experiment [5] is Vero. In words: Antiviral activity against herpes simplex virus type 1 KOS (V823A) plaque forming unit grown on Human foreskin fibroblast cells upon incubation for 1 hour at 37 degrees C with compound dissolved in DMSO. The format is functional, cell-based. Conditions: Chlorocebus sabaeus. In outline:
as §1

Experiment [6] has as its system Vero. In words: Antiviral activity against herpes simplex virus type 2 (WT) plaque forming unit grown on Human foreskin fibroblast cells upon incubation for 1 hour at 37 degrees C with compound dissolved in DMSO. The note with it: Chlorocebus sabaeus. The format is functional, cell-based. A digest of the protocol:
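Plaque reduction: about 50 PFU per well onto the appropriate cell monolayer, adsorbed 1 h at 37 °C. Inoculum was then replaced with DMEM containing 10% FBS, 0.8% carboxymethyl cellulose and diluted compound from 200-fold DMSO stocks. Plates were held at 37 °C until plaques formed, which were counted microscopically or after crystal violet staining. IC50 came from linear regression of % inhibition versus untreated control, as the mean of two determinations.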

For orientation: IC50 means the concentration that gives 50% inhibition. For the compound `Cn1cc(C(=O)NCc2ccc(Cl)cc2)c(=O)c2cc(CN3CCOCC3)sc21`, the IC50 in the experiment with Vero [1] is 2.5 µM; with HFF it was 1.5 µM; in the experiment with Vero [2], 2.1 µM; with Vero [3], 5.6 µM; in the experiment with Vero [4], over 50 µM; in the experiment with Vero [5], over 50 µM. In the experiment on Vero [6], the IC50 was 0.8 µM.
